# Experimental data of several laboratories.
# Protocols differ between the studies behind these lines.
# Cell line: MCF7
# Read-out: cell growth or viability
SMILES,assay,conditions,endpoint,result
Clc1ccc(-c2nc3ccccc3n2Cc2ccccc2)cc1Cl,MTT,,IC50,62.4 µM
COc1ccc(C(=O)/C=C/c2cccc(Br)c2)cc1S(N)(=O)=O,SRB,10 µM,inhibition,177%
C[C@]12CC[C@@H]3c4ccc(O)cc4CC[C@H]3[C@@H]1CC[C@@H]2O,ATP luminescence,72 h,EC50,22.5 µM
COc1cc(C(CC(C)=O)NCCc2ccc(O)c(O)c2)ccc1O (stereo not shown),MTT,,TGI,46.2 µM
Cc1ccc2nc(-c3ccc(Cl)cc3)n(Cc3ccccc3Cl)c2c1,MTT,,IC50,59.8 µM
COc1cc(C(CC(=O)c2ccc(Cl)cc2)NCCc2ccc(O)c(O)c2)ccc1O (stereo not shown),MTT,,TGI,3.05 µM
COc1ccc(C(=O)/C=C/c2cccnc2)cc1S(N)(=O)=O,SRB,10 µM,inhibition,93%
COc1cc(C(CC(N)=O)NCCc2ccc(O)c(O)c2)ccc1O (stereo not shown),MTT,,TGI,52 µM
COc1cccc2c1C(=O)c1c(O)c3c(c(O)c1C2=O)C[C@@](O)(C(=O)CO)C[C@@H]3O[C@H]1C[C@H](N)[C@H](O)[C@H](C)O1,MTT,48 h,IC50,0.06 µM
CSc1ccc(-c2nc3ccc(C)cc3n2Cc2ccccc2)cc1,MTT,,IC50,29 µM
COc1ccccc1/C=C/C(=O)c1ccc(OC)c(S(N)(=O)=O)c1,SRB,10 µM,inhibition,92%
Cc1ccc2nc(-c3ccc([N+](=O)[O-])cc3)[nH]c2c1,MTT,48 h,IC50,10.5 µM
COc1ccc(C(=O)/C=C/c2cccc3ccccc23)cc1S(N)(=O)=O,SRB,10 µM,inhibition,160%
COc1cc(CNC(=O)C[C@H](C)CCC=C(C)C)ccc1OCc1cn(-c2ccc(Cl)cc2)nn1,SRB,10 µM,inhibition,34%
CCCCCCCCCCCCNC(=S)NCCCC[C@H](NS(C)(=O)=O)C(=O)N[C@H](C)C(=O)N[C@@H](CCCNC(=N)N)C(=O)N1CCOCC1,MTT,72 h,EC50,64.7 to 93.7 µM
COc1cccc2c1C(=O)c1c(O)c3c(c(O)c1C2=O)C[C@@](O)(C(=O)CO)C[C@@H]3O[C@H]1C[C@H](N)[C@H](O)[C@H](C)O1,MTT,,IC50,19.7 µM
COc1ccc(Cc2nc(/N=C3\NC(=O)N(C)C3=O)n(C)c2Cc2ccc(O)cc2)cc1,,,EC50,5.9 µM
COc1cccc2c1C(=O)c1c(O)c3c(c(O)c1C2=O)C[C@@](O)(C(=O)CO)C[C@@H]3O[C@H]1C[C@H](N)[C@H](O)[C@H](C)O1,MTT,,TGI,0.21 µM
COc1cccc(-c2nc3ccccc3[nH]2)c1,MTT,48 h,IC50,51.4 µM
COc1ccc(C(=O)/C=C/c2ccccc2Cl)cc1S(N)(=O)=O,SRB,10 µM,inhibition,4%
CCCCCCCCCCCCNC(=O)NCCCC[C@H](NS(C)(=O)=O)C(=O)N[C@H](C)C(=O)N[C@@H](CCCNC(=N)N)C(N)=O,MTT,72 h,EC50,69.2 to 78.9 µM
Clc1ccc(-c2nc3ccccc3n2Cc2ccccc2)cc1,MTT,,IC50,40.2 µM
C[C@@H](NC(=O)[C@H](CCCCNC(=O)C(F)(F)F)NS(C)(=O)=O)C(=O)N[C@@H](CCCNC(=N)N)C(N)=O,MTT,72 h,EC50,47.6 to 62.8 µM
CC(C)c1cnn2c(NCc3ccccc3)cc(NC[C@H]3CCNC[C@@H]3O)nc12,,"0.1 µM, 9 days",inhibition,~50%
Cc1ccc2nc(-c3ccncc3)[nH]c2c1,MTT,48 h,IC50,54.6 µM
COc1ccc(C(=O)/C=C/c2cc3c(cc2Br)OCO3)cc1S(N)(=O)=O,SRB,10 µM,inhibition,102%
C=CCn1c(-c2ccc(OC)c(OC)c2)nc2ccccc21,MTT,,IC50,37 µM
COc1ccc(C(=O)/C=C/c2ccc3c(c2)OCCO3)cc1S(N)(=O)=O,SRB,10 µM,inhibition,77%
